Hit rate of the full screen: of about 360,000 compounds, about 1,700 (0.47%) were called active.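 The calls were made as follows: active = inhibition above its plate's cutoff, the mean of tested wells on that plate plus 3 SD (cut at about 29% in these data); inactive = the rest.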 Only a selection was taken, and actives are over-represented in it overall.

Experimental findings from PubChem BioAssay AID540295 (The Scripps Research Institute Molecular Screening Center, 2011) are described below.

Sequence of Melanocortin receptor 4 (Homo sapiens) (P32245 whole entry, looked up): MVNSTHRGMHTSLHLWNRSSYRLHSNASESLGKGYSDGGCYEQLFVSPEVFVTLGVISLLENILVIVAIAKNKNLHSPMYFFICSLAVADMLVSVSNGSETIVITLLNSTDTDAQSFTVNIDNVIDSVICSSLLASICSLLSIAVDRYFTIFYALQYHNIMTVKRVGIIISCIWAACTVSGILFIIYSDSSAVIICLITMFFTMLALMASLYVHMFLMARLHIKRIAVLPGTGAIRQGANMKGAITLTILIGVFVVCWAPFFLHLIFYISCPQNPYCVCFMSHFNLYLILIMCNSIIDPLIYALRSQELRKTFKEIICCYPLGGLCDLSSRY

The target in this test is Melanocortin receptor 4 (Homo sapiens) (UniProt P32245). Nature of the test: blockers of MC4R Gs-cAMP response – cell-based, TR-FRET, antagonist arm of biased-ligand search, primary screen (AID 540295).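 Also: 0% = Melanotan II alone and 100% = Melanotan II plus saturating MCL0020.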 The settings on record: MC4R-expressing cells, MTII-stimulated cAMP, LANCE TR-FRET; at 6.5 µM; active compounds read high. The method, boiled down:
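Assay system: U2OS-MC4R stable cell line; Also added: Melanotan II; Technique: Eu-cAMP/anti-cAMP TR-FRET, emission 671 nm; Times: 30-min compound, 1-h challenge, 1-h detection, room temperature.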
On the technique in general: Time-resolved FRET reads energy transfer from a long-lived donor to a nearby acceptor.
Turning to `O=C(c1cnc(Cl)c(Cl)c1)N1CCN(S(=O)(=O)c2ccc(F)cc2)CC1`, the inhibition (usually the change of the read-out against control, counted positive when it falls) is 19.3% (inactive).

With `COc1ccc2oc(N)c(C=O)c(=O)c2c1`, the inhibition is 37.6% (active).

Take `CCN(CCCNC(=O)C1CCN(S(=O)(=O)c2cnc[nH]2)CC1)c1ccccc1`: the inhibition is 17.3% (inactive).

Regarding `C#Cc1cc(N2CCN(C(=O)c3ccoc3)CC2)n2nc(-c3cccc(Cl)c3)cc2n1`, the inhibition is 32.1% (active).

In the case of `O=[N+]([O-])c1ccc(Oc2ccc(F)cc2Br)c2ccncc12`, the inhibition was 2.28% (inactive).

Take `COc1ccc(CCNC(=O)CN2C(=O)COc3ccc(S(=O)(=O)N4CCCC4)cc32)cc1OC`: the inhibition was 3.63% (inactive).

Regarding `CC/C(Cc1ccccc1)=N/NC(=O)CCn1nnc2ccccc21`, the inhibition was 9.16% (inactive).

Consider `O=C1NC(c2ccccc2)CCC1(Cl)Cl` (configuration not stated), for which the inhibition is 3.93% (inactive).

`Cc1ccc(C)c(NC(=O)CN(C)C(=O)COc2ccc3ccccc3c2)c1`: the inhibition is 2.76% (inactive).

Take `COc1ccnc(Oc2ccccc2)n1`: the inhibition is 0.1% (inactive).

On to `O=C(COC(=O)CSc1ccccc1)Nc1ccc(F)cc1F`, for which the inhibition is 9.52% (inactive).

Turning to `O=C(Nc1nccs1)c1cc(S(=O)(=O)N2CCOCC2)c(Cl)cc1Cl`, the inhibition was 35.1% (active).

For the compound `COC(=O)c1ccc(COC(=O)c2cnc(Cl)c(Cl)c2)cc1`, the inhibition was 21.5% (inactive).

Take `CCCc1cc(=O)[nH]c(SCC(=O)Nc2ccc(C(=O)Nc3ccccc3OC)cc2)n1`: the inhibition is 10.3% (inactive).

Take `CSc1ccc(C#N)cc1NC(=O)c1ccc(Cl)cc1`: the inhibition is 2.18% (inactive).

As for `COc1ccccc1N(CC(=O)N/N=C(\C)c1ccccc1O)S(=O)(=O)c1ccc(C)cc1`, the inhibition was 33.9% (active).

For the compound `NCCCNC(=S)NCCCN(Cc1ccc(Cl)cc1)c1ccc(Br)cn1`, the inhibition was 3.71% (inactive).

As for `Cc1ccc(C(C(=O)NCC2CCCO2)N(C(=O)c2snc(C(N)=O)c2N)c2ccc(C(C)C)cc2)o1` (configuration not stated), the inhibition is 29.1% (active).

Regarding `CC(CNc1ccc([N+](=O)[O-])c2cccnc12)Nc1c([N+](=O)[O-])cc(C(F)(F)F)cc1[N+](=O)[O-]` (configuration not stated), the inhibition was 7.59% (inactive).

For the compound `COc1ccc(/C=N/n2c(C)cc(C)cc2=O)cc1`, the inhibition was 5.08% (inactive).

Turning to `COc1ccc(S(=O)(=O)N2CCOC2CNC(=O)C(=O)NCc2ccc(F)cc2)cc1` (configuration not stated), the inhibition was 5.37% (inactive).

For the compound `Cn1c(=O)[nH]c(=O)c2c1nc(CN1CCN(c3ccccc3F)CC1)n2CCc1ccccc1`, the inhibition is 4.45% (inactive).

On to `CC(=O)c1ccccc1NC(=O)COC(=O)C1COc2ccccc2O1` (configuration not stated), for which the inhibition is 16.3% (inactive).

Turning to `Cc1ccc(S(=O)(=O)N(CC(=O)NCc2ccco2)c2ccccc2C)cc1`, the inhibition was 12.4% (inactive).

Take `CCOC(=O)COc1nc(C)cc(C(F)(F)F)c1C#N`: the inhibition was -2.8% (inactive).

As to `Cc1ccc(N(C(=O)c2snc(C(N)=O)c2N)C(C(=O)NCC2CCCO2)c2c[nH]c3ccccc23)cc1` (configuration not stated), the inhibition is 21.4% (inactive).

For `CCC1CCCCN1C(=S)Nc1ccc(S(=O)(=O)Nc2ncccn2)cc1` (configuration not stated), the inhibition was -1.16% (inactive).

With `CCOc1ncccc1C(=O)NCCc1ccc(OC)cc1`, the inhibition is -0.79% (inactive).

`Cc1nn(Cc2ccc(F)cc2)c(C)c1NC(=O)c1noc2c1CCc1ccccc1-2`: the inhibition is 10.4% (inactive).

Consider `CC1(C)Cc2ccccc2-c2[nH]c(=S)[nH]c(=O)c21`, for which the inhibition is 31.3% (active).

Take `O=c1c2cc(Br)ccc2nc(-c2cccc(Cl)c2)n1O`: the inhibition is 2.37% (inactive).

In the case of `O=C(N[C@@H](Cc1ccccc1)C(=O)OCc1ccccc1)c1nc[nH]c1C(=O)N[C@@H](Cc1ccccc1)C(=O)OCc1ccccc1`, the inhibition is 10.8% (inactive).

With `O=C(NNS(=O)(=O)c1c(F)cc(F)c(Cl)c1F)C12CC3CC(CC(C3)C1)C2`, the inhibition was -0.65% (inactive).

`CN(CCC#N)c1ncnc2scc(-c3ccccc3)c12`: the inhibition is -6.59% (inactive).

In the case of `Cc1ccccc1N1CCN(C2CCCN(C(=O)c3cn4c(C)cccc4n3)C2)CC1` (configuration not stated), the inhibition was -0.92% (inactive).

As for `COC(=O)c1cc(NC(=O)c2cc(C(C)(C)C)nn2Cc2cccc(C)c2)ccc1N1CCOCC1`, the inhibition was 4.17% (inactive).

In the case of `NC1=NC(=O)C(Cc2cccc(Cl)c2)S1` (configuration not stated), the inhibition is 6.88% (inactive).

`CCC1CCCCN1CCCNC(=O)c1cc2c(Cl)nc3ccccc3c2s1` (configuration not stated): the inhibition is -9.04% (inactive).

On to `CC1(C)C(=O)Nc2ccccc2N1C(=O)COC(=O)Cn1cnc2ccccc2c1=O`, for which the inhibition was 13.1% (inactive).

As for `CSc1ncnc2c1ncn2CCCNCC(C)c1ccccc1` (configuration not stated), the inhibition is 0.11% (inactive).

As to `COc1ccc(N)cc1NC(=O)CN1CCOCC1`, the inhibition is -2.41% (inactive).

As for `COc1ccc(-c2ccc3c(c2)C2CC3CCN2CCC#N)cc1` (configuration not stated), the inhibition is 8.84% (inactive).

Consider `CC(NS(=O)(=O)c1ccc(Br)cc1)C(=O)NCC1CCCO1` (configuration not stated), for which the inhibition is 40.5% (active).

Take `Cc1cc(C)c2nc(-c3cccnc3)cc(C(=O)Nc3ccc(S(=O)(=O)Nc4onc(C)c4C)cc3)c2c1`: the inhibition is 19.9% (inactive).

In the case of `Cn1cccc1C1(C(F)(F)F)NCCNC1=O` (configuration not stated), the inhibition is 1.67% (inactive).

For the compound `COc1cc(S(=O)(=O)Nc2ncn[nH]2)ccc1Cl`, the inhibition is 3.99% (inactive).

Take `COC(=O)C1=C(C(=O)OC)C(c2cc([N+](=O)[O-])ccc2O)c2sc(=O)[nH]c2S1` (configuration not stated): the inhibition is 33.3% (active).

Turning to `CC(C)Oc1ccc(/C=C(\NC(=O)/C=C/c2ccco2)C(=O)NCCc2nc3ccccc3[nH]2)cc1`, the inhibition was 28.9% (active).

As to `O=C(O[C@@H]1[C@H](Cc2ccccc2)NS(=O)(=O)[C@H]2C[C@@H]3C=C[C@]12O3)c1ccccc1Br`, the inhibition was 12% (inactive).

For the compound `Cc1ccc(NC(=O)C(C)OC(=O)Cc2c[nH]c3ccccc23)cc1S(=O)(=O)N1CCOCC1` (configuration not stated), the inhibition was 28.7% (active).

With `CCOC(=O)c1c(NC(=O)COC(=O)c2ccc(S(=O)(=O)C(F)F)cc2)sc(C(=O)N(C)C)c1C`, the inhibition is 8.14% (inactive).

In the case of `CC(=O)c1cccc(NC(=O)C2CCCN(S(=O)(=O)c3cccc4nonc34)C2)c1` (configuration not stated), the inhibition is 0.67% (inactive).

As to `COc1cc(C(=O)NCc2ccc(-n3cccc3)cc2)cc(OC)c1OC`, the inhibition was 5.76% (inactive).

On to `O=C(Nc1nnc(Cc2ccccc2)s1)c1cnccn1`, for which the inhibition was 20.4% (inactive).

`CC12CCC(=O)C=C1CCC1C2C(O)CC2(C)C1CCC2(O)C(O)CO` (configuration not stated): the inhibition is 1.23% (inactive).

For the compound `O=C(COC(=O)Cn1cnc2ccccc2c1=O)NCc1ccccc1Cl`, the inhibition is 10.8% (inactive).

In the case of `COC(=O)COc1ccc2c(=O)c(Oc3ccccc3Br)coc2c1`, the inhibition was 11% (inactive).

In the case of `CCO[C@H]1OC(C(=O)Nc2ccccc2)=C[C@@H](C2CC2)[C@@H]1CCCO`, the inhibition was 8.5% (inactive).

Consider `Cc1cccc(C(=O)N2CCCC(Nc3ccc(C(C)C)cc3)C2)n1` (configuration not stated), for which the inhibition is -4.44% (inactive).

Turning to `O=NN(CCCl)C(=O)NCCc1cccc[n+]1[O-]`, the inhibition was 7.72% (inactive).

Take `CC(C)=C(NC(=O)c1ccco1)C(=O)NCCc1nc2ccccc2[nH]1`: the inhibition was 2.22% (inactive).

Consider `O=S(=O)(Cc1noc(-c2ccc(OC(F)(F)F)cc2)n1)c1ccc(F)cc1`, for which the inhibition is 4.42% (inactive).

For the compound `CCOC(=O)c1c(-c2ccccc2)oc2cc(Br)c(O)c(C=O)c12`, the inhibition was 93% (active).

On to `O=C(CSc1nc2ccccc2c(=O)[nH]1)Nc1nc(-c2ccc(Br)cc2)cs1`, for which the inhibition is 10% (inactive).

`COc1ccc(CCNC(=O)c2cnc(Cl)c(Cl)c2)cc1`: the inhibition was 29.6% (active).

For `S=C(NC1CCCCC1)NN1CCOCC1`, the inhibition is 7.17% (inactive).

For `CCOc1ccc(CCNC(=O)CN2C(=O)NC3(CCc4ccccc43)C2=O)cc1OCC` (configuration not stated), the inhibition was 7.52% (inactive).

As to `CCOc1ccc(N(C(=O)c2snc(C(N)=O)c2N)C(C(=O)NCC2CCCO2)c2c[nH]c3ccccc23)cc1` (configuration not stated), the inhibition is 12.3% (inactive).

As to `Cc1c(Cl)cccc1NC(=O)[C@@]1(CC(=O)O)CC(/C=C/c2ccccc2)=NO1`, the inhibition is 38.9% (active).

Regarding `S=c1[nH]nc(-c2ccco2)n1/N=C/c1ccc(Br)s1`, the inhibition is -2.7% (inactive).

Take `CC(C)(C)C1CCC(OC(=O)CCC(=O)Nc2ccccc2)CC1` (configuration not stated): the inhibition was 2.76% (inactive).

As for `O=C(NCC1CCCO1)c1ccc(S(=O)(=O)Nc2ccc(F)cc2)cc1` (configuration not stated), the inhibition is 1.8% (inactive).

Take `Cc1ccc(C)c(N2CCN(C(=O)CCc3nc(-c4cccc(C(F)(F)F)c4)no3)CC2)c1`: the inhibition is -2.59% (inactive).

Regarding `COc1ccc(OC)c(S(=O)(=O)n2c([N+](=O)[O-])cnc2C)c1`, the inhibition was 0.16% (inactive).

As to `N#Cc1ccc(OCC(=O)Nc2nc(-c3ccccn3)cs2)cc1`, the inhibition was -1.39% (inactive).

Regarding `CCOCCCNC(=O)c1cc2c(=O)n3ccccc3nc2s1`, the inhibition is -4.33% (inactive).

For `CC(=O)Nc1cccc(-c2cc(NC(C)=O)c3ncc(-c4ccccc4)n3c2)c1`, the inhibition is 9.96% (inactive).

As for `CCc1nc2c(OCc3ccc(C(F)(F)F)cc3)cccn2c1N(C)C(=O)CC(C)C`, the inhibition is 6.64% (inactive).

Regarding `COc1ccc(CCN=C2SCC(=O)N2C)cc1OC`, the inhibition is 10.4% (inactive).

As to `Cn1c(SCc2c(F)cccc2Cl)nnc1-c1cnccn1`, the inhibition is -3.89% (inactive).

Turning to `Cc1cc(=O)c2ccc(NC(=O)c3ccccc3)cc2[nH]1`, the inhibition was 0.31% (inactive).

As to `O=C(NCc1ccccc1)C1=C[C@@H](C2CCCCC2)C[C@@H](OCc2ccc(CO)cc2)O1`, the inhibition is 4.66% (inactive).

`CC(C)Nc1nc(NCCOc2ccccc2Cl)c2sccc2n1`: the inhibition was -7.14% (inactive).

With `O=C(c1ccc2c(c1)N(Cc1ccc(F)cc1)C(=O)c1ccccc1S2(=O)=O)N1CCN(c2ccccn2)CC1`, the inhibition is 30.5% (active).

On to `CCCS(=O)(=O)NC(=O)C1(C)CCCN(C(=O)c2cc(C)on2)C1` (configuration not stated), for which the inhibition was 10.6% (inactive).

Regarding `COc1ccc(S(=O)(=O)N(C)CC(=O)NCCCN2CCOCC2)cc1Cl`, the inhibition is 8.85% (inactive).

On to `COc1ccc(-c2nc3n(c(=O)c2C#N)CCS3)c(OC)c1`, for which the inhibition is 30.9% (active).

On to `Cc1cc(C)cc(NC(=S)NCCc2c[nH]c3ccccc23)c1`, for which the inhibition was 7.21% (inactive).

For the compound `Cc1ccc(SC(CC(=O)c2ccc(C(C)(C)C)cc2)C(=O)O)cc1` (configuration not stated), the inhibition was 31.2% (active).

Take `CCc1c(C)[nH]c(=S)c(C#N)c1C`: the inhibition was 14.3% (inactive).

For the compound `CN(CC(=O)NNC(=O)CNC(=O)c1ccccc1Cl)S(=O)(=O)c1ccc(Cl)cc1`, the inhibition was 2.86% (inactive).

For `CC(C)(C)OC(=O)N1CCC(NC(=O)c2[nH]cnc2C(=O)N[C@@H](Cc2ccccc2)C(=O)OCc2ccccc2)CC1`, the inhibition is 35.5% (active).
